Test results published in ChEMBL document CHEMBL1143739, “SAR study of bicyclo[4.1.0]heptanes as melanin-concentrating hormone receptor R1 antagonists: taming hERG” (Bioorg Med Chem, 2007).
Active and inactive are the calls of the source. The calls are words filed in the database; no cut-off is given here.

How the values were obtained:
hERG (KCNH2) [1] = molecular target: T1, hERG (KCNH2) (Homo sapiens, UniProt Q12809); test: (§1) Inhibition of hERG expressed in CHO cells at 5 ug/mL by rubidium efflux assay; type: toxicity, cell-based; details: CHO cells that express hERG
T1 sequence (Q12809 whole entry): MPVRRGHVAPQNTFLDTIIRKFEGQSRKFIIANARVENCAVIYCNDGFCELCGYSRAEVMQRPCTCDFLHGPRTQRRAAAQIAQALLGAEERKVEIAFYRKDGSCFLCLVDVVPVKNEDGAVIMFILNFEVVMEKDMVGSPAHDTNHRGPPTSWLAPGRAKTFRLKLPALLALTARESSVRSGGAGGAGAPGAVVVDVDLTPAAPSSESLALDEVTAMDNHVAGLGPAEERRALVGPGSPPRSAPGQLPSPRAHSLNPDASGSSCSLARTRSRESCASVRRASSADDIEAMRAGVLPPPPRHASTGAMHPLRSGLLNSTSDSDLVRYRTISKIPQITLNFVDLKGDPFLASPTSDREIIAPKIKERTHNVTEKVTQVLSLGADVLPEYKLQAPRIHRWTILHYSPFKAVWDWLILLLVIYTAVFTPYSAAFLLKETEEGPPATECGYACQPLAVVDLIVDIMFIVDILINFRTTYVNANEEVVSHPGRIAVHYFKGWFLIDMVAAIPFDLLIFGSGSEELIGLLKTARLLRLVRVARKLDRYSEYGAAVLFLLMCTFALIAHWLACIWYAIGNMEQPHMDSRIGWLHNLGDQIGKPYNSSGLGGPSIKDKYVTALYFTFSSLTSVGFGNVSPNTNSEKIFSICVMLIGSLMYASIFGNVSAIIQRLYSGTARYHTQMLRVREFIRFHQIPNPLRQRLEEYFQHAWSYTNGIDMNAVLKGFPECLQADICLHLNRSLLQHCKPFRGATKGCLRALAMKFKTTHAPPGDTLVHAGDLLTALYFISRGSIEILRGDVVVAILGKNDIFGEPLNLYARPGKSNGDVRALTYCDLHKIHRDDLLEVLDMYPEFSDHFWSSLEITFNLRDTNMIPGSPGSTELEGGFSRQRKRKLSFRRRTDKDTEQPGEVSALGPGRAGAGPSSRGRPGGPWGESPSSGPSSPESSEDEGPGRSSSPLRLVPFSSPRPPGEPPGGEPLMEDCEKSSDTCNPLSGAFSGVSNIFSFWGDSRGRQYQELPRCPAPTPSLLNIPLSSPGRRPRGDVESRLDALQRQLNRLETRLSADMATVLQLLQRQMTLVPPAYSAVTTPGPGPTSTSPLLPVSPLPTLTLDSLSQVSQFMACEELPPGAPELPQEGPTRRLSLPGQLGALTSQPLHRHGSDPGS
How it was run: (§2)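 hERG-CHO cells plated 24 h, then loaded 3 h in HEPES-buffered saline with 5.4 mM RbCl. Compound added and equilibrated 30 min at 37 °C. Cells washed three times in Rb-free saline (5.4 mM KCl), then depolarized 5 min with 45.4 mM KCl.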

[2] = molecular target: Melanin-concentrating hormone receptor 1 (Mus musculus) (UniProt Q8JZL2); test: Ex vivo displacement of [125I]S36057 binding from mouse brain MCHR1 at 30 mg/kg, po after 6 hrs; type: functional, organism-based; parameters: dose 30 mg/kg
Sequence of Melanin-concentrating hormone receptor 1 (Mus musculus) (Q8JZL2 whole entry): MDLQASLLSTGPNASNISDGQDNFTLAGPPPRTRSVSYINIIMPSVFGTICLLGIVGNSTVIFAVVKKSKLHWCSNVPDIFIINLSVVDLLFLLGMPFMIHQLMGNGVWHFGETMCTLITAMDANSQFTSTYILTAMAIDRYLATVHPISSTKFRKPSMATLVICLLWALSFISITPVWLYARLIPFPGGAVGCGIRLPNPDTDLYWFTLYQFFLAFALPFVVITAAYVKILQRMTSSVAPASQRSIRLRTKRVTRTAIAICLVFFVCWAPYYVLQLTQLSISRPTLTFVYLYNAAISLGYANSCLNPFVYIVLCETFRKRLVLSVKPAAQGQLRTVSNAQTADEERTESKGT

[3] = molecular target: Melanin-concentrating hormone receptor 1 (Homo sapiens, UniProt Q99705); test: Displacement of [125I]MCH from MCHR1 expressed in CHO cells; type: cell-based
Sequence of Melanin-concentrating hormone receptor 1 (Q99705 whole entry): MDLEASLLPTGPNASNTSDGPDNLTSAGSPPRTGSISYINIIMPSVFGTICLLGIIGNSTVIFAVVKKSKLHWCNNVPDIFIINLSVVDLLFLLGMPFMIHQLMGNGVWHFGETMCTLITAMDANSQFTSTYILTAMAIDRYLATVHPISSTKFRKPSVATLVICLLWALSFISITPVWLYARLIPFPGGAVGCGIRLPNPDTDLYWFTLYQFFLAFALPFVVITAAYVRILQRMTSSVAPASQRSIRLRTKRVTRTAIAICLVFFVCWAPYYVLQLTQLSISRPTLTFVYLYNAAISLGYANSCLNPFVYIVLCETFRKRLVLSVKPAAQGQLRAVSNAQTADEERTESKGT
How it was run: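 Human MCH R1, CHO cell membranes (0.1 mg/mL) on SPA beads (1 mg/mL). Buffer: 25 mM HEPES, 10 mM MgCl2, 5 mM MnCl2, 0.1% BSA, pH 7.4. Incubation 2–4 h at room temperature, scintillation count. Ki by non-linear regression; mean ± range of two determinations, each in quadruplicate.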

hERG (KCNH2) [4] = molecular target: T1, hERG (KCNH2); test: Inhibition of hERG expressed in CHO cells at […] by rubidium efflux assay; type: toxicity, cell-based; details: CHO cells that express hERG
[5] = molecular target: Voltage-gated inwardly rectifying potassium channel KCNH2 (Homo sapiens, UniProt Q12809); test: as §1; type: toxicity, cell-based; details: cho; how it was run: as §2
Sequence of Voltage-gated inwardly rectifying potassium channel KCNH2 (Q12809 whole entry): as the sequence (Q12809 whole entry) above

[6] = molecular target: Melanin-concentrating hormone receptor 1 (Mus musculus) (UniProt Q8JZL2); test: Ex vivo displacement of [125I]S36057 binding from mouse brain MCHR1 at 30 mg/kg, po after 24 hrs; type: functional, organism-based; parameters: dose 30 mg/kg

SMILES	inhibition at 5 ug/mL (hERG (KCNH2) [1]) [%]	Activity [2] [%]	Ki [3] [nM]	inhibition at […] (hERG (KCNH2) [4]) [%]	Activity [5]	Activity [6]
CS(=O)(=O)N1CCC(CN(C(=O)Nc2cc(Cl)nc(Cl)c2)[C@@H]2CC[C@]3(c4cccc(CN)c4)CC3C2)CC1 (stereo partly specified)	3	0	2.4	-1	–	–
CC(C)NCCN(C(=O)Nc1cc(Cl)nc(Cl)c1)[C@@H]1CC[C@]2(c3cccc(C#N)c3)CC2C1 (stereo partly specified)	–	93	1.9	–	Not Active	70%
CC(C)N(CCO)CCN(C(=O)Nc1cc(Cl)nc(Cl)c1)[C@@H]1CC[C@]2(c3cccc(C#N)c3)CC2C1 (stereo partly specified)	–	99	1.6	–	Not Active	inactive
CC(C)N(CCN(C(=O)Nc1ccc(F)c(Cl)c1)[C@@H]1CC[C@]2(c3cccc(C#N)c3)CC2C1)[C@H](C)CO (stereo partly specified)	–	73	9.4	–	Not Active	25%
CO/N=C/c1cccc([C@]23CC[C@@H](N(CCN(C(C)C)C(C)C)C(=O)Nc4ccc(F)c(Cl)c4)CC2C3)c1 (stereo partly specified)	76	62	4.1	–	–	inactive
NCc1cnc(C2=CCC(N(CCN3CCCC3)C(=O)Nc3ccc(F)c(Cl)c3)CC2)s1 (stereo unspecified)	14	37	17	–	–	–
CC(C)N(CCN(C(=O)Nc1ccc(F)c(Cl)c1)[C@@H]1CC[C@]2(c3cccc(C#N)c3)CC2C1)C(C)C (stereo partly specified)	78	83	5	44	–	inactive
O=C(Nc1ccc(F)c(Cl)c1)N(CCN1CCCC1)C1CC=C(c2cccnc2)CC1 (stereo unspecified)	–	16	30	–	–	–
CC(C)N(CCF)CCN(C(=O)Nc1cc(Cl)nc(Cl)c1)[C@@H]1CC[C@]2(c3cccc(C#N)c3)CC2C1 (stereo partly specified)	50	99	10	–	–	97%
CC(C)N(CCO)CCN(C(=O)Nc1ccc(F)c(Cl)c1)[C@@H]1CC[C@]2(c3cccc(C#N)c3)CC2C1 (stereo partly specified)	88	73	8.7	–	–	38%
CN(C)Cc1cccc([C@]23CC[C@@H](N(CC4CCN(S(C)(=O)=O)CC4)C(=O)Nc4cc(Cl)nc(Cl)c4)CC2C3)c1 (stereo partly specified)	7	0	3.3	8	–	–
NCc1ccc(C2=CCC(N(CCN3CCCC3)C(=O)Nc3ccc(F)c(Cl)c3)CC2)s1 (stereo unspecified)	26	77	8.2	–	–	57%
CC1CC[C@@H](CO)N1CCN(C(=O)Nc1ccc(F)c(Cl)c1)[C@@H]1CC[C@]2(c3cccc(C#N)c3)CC2C1 (stereo partly specified)	78	31	11	–	–	2%
CC(C)N(CCN(C(=O)Nc1cc(Cl)nc(Cl)c1)[C@@H]1CC[C@]2(c3cccc(C#N)c3)CC2C1)C(C)C (stereo in doubt; 13)	–	99	–	–	–	58%
CC1CC[C@@H](CO)N1CCN(C(=O)Nc1cc(Cl)nc(Cl)c1)[C@@H]1CC[C@]2(c3cccc(C#N)c3)CC2C1 (stereo partly specified)	60	82	1.2	–	–	41%
